In paper PMC3338355 (Biochemistry, 2011):
Non-standard residues stand in square brackets, D forms with d. No end group written: not given here. pS = N[C@@H](COP(=O)(O)O)C(=O)O

Columns and labels:
dullard = settings: dullard-catalyzed hydrolysis of generic substrate; cited from earlier work
Dullard 46–244 [1] = target: T1, Dullard 46–244 (Homo sapiens, UniProt O95476); experiment: Biomol Green phosphate reagent; format: biochemical; settings: values in parentheses, 25 °C
T1 sequence (O95476 46-244): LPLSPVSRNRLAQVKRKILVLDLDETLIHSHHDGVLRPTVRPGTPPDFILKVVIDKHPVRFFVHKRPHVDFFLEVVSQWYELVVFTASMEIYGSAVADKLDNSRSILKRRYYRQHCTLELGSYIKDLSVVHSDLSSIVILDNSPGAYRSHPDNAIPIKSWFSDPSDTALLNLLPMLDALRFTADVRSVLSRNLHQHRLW
Method in brief: (§1)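 Dullard residues 46–244 expressed in E. coli and purified to >95% by SDS/PAGE. Substrates were Pro/Thr/Ser-containing phosphoserine nonapeptides representing lipin1 phosphorylation sites. Dephosphorylation was followed as phosphate release under steady-state conditions to derive kcat/Km. The MESG-coupled assay and the molybdate green assay were used as independent read-outs.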

Dullard 46–244 [2] = target: T1, Dullard 46–244; experiment: MESG-coupled phosphatase assay; format: biochemical; settings: MESG-coupled phosphatase assay (EnzChek E-6646), 25°C
Method in brief: as §1

| Compound | Km (dullard) | kcat (dullard) | kcat/Km (dullard) | kcat (Dullard 46–244 [1]) | kcat/Km (Dullard 46–244 [2]) | Km (Dullard 46–244 [1]) | kcat/Km (Dullard 46–244 [1]) |
| --- | --- | --- | --- | --- | --- | --- | --- |
| O=[N+]([O-])c1ccc(OP(=O)(O)O)cc1 [pNPP, p-nitrophenyl phosphate] | 18000 µM | 1 s⁻¹ | 56 M⁻¹ s⁻¹ |  |  |  |  |
| DNMNT[pS]EDE [S176] |  |  |  | > 0.5 s⁻¹ |  |  |  |
| PIL[pS]EGASR [S110] |  |  |  | 0.28 ± 0.02 s⁻¹ | 650 M⁻¹ s⁻¹ | 700 µM | 400 M⁻¹ s⁻¹ |
| SGSRP[pS]TP [S248] |  |  |  | 0.01 ± 0.002 s⁻¹ | 750 M⁻¹ s⁻¹ | 700 µM | 14 M⁻¹ s⁻¹ |
